Assay results reported in ChEMBL document CHEMBL1765026, “Small molecule agonists of the orphan nuclear receptors steroidogenic factor-1 (SF-1, NR5A1) and liver receptor homologue-1 (LRH-1, NR5A2)” (J Med Chem, 2011).
Values belong to the compound of their own block, whether it stands above or below them. Activity calls are given as the source filed them. No cut-off for these calls is given here.

Assays:
Steroidogenic factor 1 [1] = molecular target: T1, Steroidogenic factor 1 (Homo sapiens, UniProt Q13285); test: Inverse agonist activity at SF-1; assay type: functional
T1 sequence (Q13285 whole entry): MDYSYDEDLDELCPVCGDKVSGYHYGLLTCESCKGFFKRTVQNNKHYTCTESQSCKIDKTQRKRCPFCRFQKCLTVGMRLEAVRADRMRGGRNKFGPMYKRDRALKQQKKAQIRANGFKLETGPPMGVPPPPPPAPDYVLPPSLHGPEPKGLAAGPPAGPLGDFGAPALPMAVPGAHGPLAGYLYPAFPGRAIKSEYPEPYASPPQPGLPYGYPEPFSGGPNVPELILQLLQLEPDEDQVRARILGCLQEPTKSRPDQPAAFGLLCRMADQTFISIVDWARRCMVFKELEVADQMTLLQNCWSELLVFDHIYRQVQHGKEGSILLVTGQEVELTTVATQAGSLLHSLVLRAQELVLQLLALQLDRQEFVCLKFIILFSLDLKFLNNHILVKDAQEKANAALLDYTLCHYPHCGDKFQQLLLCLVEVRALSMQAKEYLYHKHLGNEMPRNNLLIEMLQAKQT

NCI-H295RR = test: Inhibition of doxycycline induced proliferation in human NCI-H295RR cells; assay type: functional, cell-based
Steroidogenic factor 1 [2] = molecular target: T1, Steroidogenic factor 1; test: Agonist activity at human SF-1 assessed as DAX1 1-23 peptide recruitment by TR-FRET assay relative to control
Steroidogenic factor 1 [3] = molecular target: T1, Steroidogenic factor 1; test: Agonist activity at human SF-1 assessed as DAX1 1-23 peptide recruitment by TR-FRET assay; assay type: functional
Outline: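 Biotinylated, bacterially expressed human SF-1 LBD was bound to APC-streptavidin. Biotinylated DAX-1 peptide (aa 1–23) was bound to europium-streptavidin. Receptor and peptide were incubated with test compound, typically at 11 concentrations from 1 nm to 10 µM. Recruitment was read by TR-FRET as the 671/618 nm fluorescence ratio, and pEC50 was calculated from the dose–response curve.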

[4] = molecular target: Steroidogenic factor 1 (Mus musculus) (UniProt P33242); test: Displacement of dipalmitoyl phosphatidylinositol 4,5-bisphosphate from mouse SF-1 ligand binding domain at 100 uM after 16 hrs with Coomassie blue staining by PAGE method
Chain of Steroidogenic factor 1 (Mus musculus) (P33242 whole entry, the tested form may be a part): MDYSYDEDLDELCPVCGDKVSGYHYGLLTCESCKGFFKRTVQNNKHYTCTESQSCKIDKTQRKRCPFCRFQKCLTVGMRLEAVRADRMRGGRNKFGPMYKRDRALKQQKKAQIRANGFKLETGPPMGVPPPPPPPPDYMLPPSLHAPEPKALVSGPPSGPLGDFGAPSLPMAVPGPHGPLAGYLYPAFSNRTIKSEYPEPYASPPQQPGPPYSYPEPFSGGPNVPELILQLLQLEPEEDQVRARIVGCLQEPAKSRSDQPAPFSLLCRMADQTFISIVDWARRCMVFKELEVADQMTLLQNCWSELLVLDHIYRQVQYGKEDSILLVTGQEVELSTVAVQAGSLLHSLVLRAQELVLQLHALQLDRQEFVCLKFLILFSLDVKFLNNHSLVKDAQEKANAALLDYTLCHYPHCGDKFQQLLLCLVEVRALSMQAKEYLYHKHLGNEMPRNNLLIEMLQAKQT

[5] = molecular target: Steroidogenic factor 1 (Mus musculus) (UniProt P33242); test: Agonist activity at mouse SF-1 expressed in HEK293 cells assessed as increase in SHP mRNA levels at 10 uM after 24 hrs by RT-qPCR method; assay type: functional, cell-based
Outline: (§1)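 HEK293 cells stably carrying Tet-inducible, 3XFlag-tagged mouse SF-1 were induced with 100 ng/mL Tet, and compound in DMSO was added 16 h later. Cells were treated at 10 µM for 24 h. Transcript levels were measured by RT-qPCR and expressed relative to DMSO vehicle.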

[6] = molecular target: Steroidogenic factor 1 (Mus musculus) (UniProt P33242); test: Agonist activity at mouse SF-1 expressed in HEK293 cells assessed as increase in GOS2 mRNA levels at 10 uM after 24 hrs by RT-qPCR method; assay type: functional, cell-based; outline: as §1
[7] = Solubility of the compound; assay type: physicochemical
[8] = molecular target: Steroidogenic factor 1 (Mus musculus) (UniProt P33242); test: Agonist activity at mouse SF-1 expressed in HEK293 cells assessed as increase in StAR mRNA levels at 10 uM after 24 hrs by RT-qPCR method; assay type: functional, cell-based; outline: as §1
[9] = molecular target: Nuclear receptor subfamily 5 group A member 2 (Homo sapiens) (UniProt O00482); test: Agonist activity at human LRH-1 ligand binding domain at 100 uM with Coomassie blue staining by PAGE method
Chain of Nuclear receptor subfamily 5 group A member 2 (Homo sapiens) (O00482 whole entry, the tested form may be a part): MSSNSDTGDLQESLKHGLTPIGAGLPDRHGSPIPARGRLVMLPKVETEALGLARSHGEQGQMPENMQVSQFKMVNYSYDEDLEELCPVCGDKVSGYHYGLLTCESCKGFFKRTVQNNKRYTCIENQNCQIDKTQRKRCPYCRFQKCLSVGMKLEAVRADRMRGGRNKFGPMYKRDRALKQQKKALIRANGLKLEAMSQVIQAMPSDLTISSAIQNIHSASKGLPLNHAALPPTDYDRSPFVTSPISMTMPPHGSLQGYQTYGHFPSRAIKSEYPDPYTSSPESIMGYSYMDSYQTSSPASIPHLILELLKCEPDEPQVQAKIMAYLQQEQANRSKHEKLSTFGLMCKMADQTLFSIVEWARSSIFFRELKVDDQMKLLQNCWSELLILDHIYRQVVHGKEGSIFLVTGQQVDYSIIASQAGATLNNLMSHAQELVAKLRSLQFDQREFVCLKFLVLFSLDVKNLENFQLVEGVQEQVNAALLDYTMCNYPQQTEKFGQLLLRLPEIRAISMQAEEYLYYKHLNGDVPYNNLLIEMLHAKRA

[10] = molecular target: Steroidogenic factor 1 (Mus musculus) (UniProt P33242); test: Agonist activity at mouse SF-1 expressed in HEK293 cells assessed as increase in MeOx1 mRNA levels at 10 uM after 24 hrs by RT-qPCR method; assay type: functional, cell-based; outline: as §1
[11] = molecular target: Steroidogenic factor 1 (Mus musculus) (UniProt P33242); test: Displacement of dipalmitoyl phosphatidylinositol 4,5-bisphosphate from mouse SF-1 ligand binding domain at 1 uM after 16 hrs with Coomassie blue staining by PAGE method
Steroidogenic factor 1 [12] = molecular target: T1, Steroidogenic factor 1; test: Agonist activity at human SF-1 assessed as DAX1 1-23 peptide recruitment by TR-FRET assay relative to control
[13] = molecular target: Steroidogenic factor 1 (Mus musculus) (UniProt P33242); test: Agonist activity at mouse SF-1 expressed in HEK293 cells assessed as increase in SHP mRNA levels at 5 uM after 24 hrs by RT-qPCR method; assay type: functional, cell-based
Outline: (§2)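 Stable HEK293 lines expressing Tet-inducible mouse SF-1 or empty vector were induced with 100 ng/mL Tet, with compound in DMSO added 16 h afterward. Cells were exposed to a dose series for 24 h. SHP mRNA was quantified by RT-qPCR relative to DMSO, with significance by p-value.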

[14] = molecular target: Steroidogenic factor 1 (Mus musculus) (UniProt P33242); test: Agonist activity at mouse SF-1 expressed in HEK293 cells assessed as increase in SHP mRNA levels after 24 hrs by RT-qPCR method; assay type: functional, cell-based; outline: as §2
[15] = molecular target: Nuclear receptor subfamily 5 group A member 2 (Homo sapiens) (UniProt O00482)

IC50 (Steroidogenic factor 1 [1]): 7300 nM
SMILES: CCCCCCCOc1ccc(O)cc1

EC50 (Steroidogenic factor 1 [2]): 200 nM
Ratio (Steroidogenic factor 1 [3]): 0.56
SMILES: CCCCCCC1=C(c2ccccc2)[C@]2(OCC(C)CC)CCC[C@@H]2C1 (mixture of isomers)

EC50 (Steroidogenic factor 1 [2]): 200 nM
Ratio (Steroidogenic factor 1 [3]): 0.34
SMILES: C=C(c1ccccc1)[C@@]12C[C@H](OC(C)=O)C[C@@H]1CC(CCCCCC)=C2c1ccccc1 (racemic)

pEC50 [15]: inactive
pEC50 (Steroidogenic factor 1 [12]): inactive
SMILES: C=C(CCCCCCCC)[C@@]12CCC[C@@H]1CC(CCCCCC)=C2c1ccccc1 (racemic)

pEC50 [15]: inactive
pEC50 (Steroidogenic factor 1 [12]): inactive
SMILES: C=C(c1ccc(C(C)(C)C)cc1)[C@@]12CCC[C@@H]1CC(CCCCCC)=C2c1ccccc1 (racemic)

pEC50 (Steroidogenic factor 1 [12]): inactive
SMILES: C=C(c1ccc(CCCC)cc1)[C@@]12CCC[C@@H]1CC(CCCCCC)=C2c1ccccc1 (racemic)

pEC50 [15]: inactive
pEC50 (Steroidogenic factor 1 [12]): inactive
SMILES: C=C(c1ccc(OC)cc1)[C@@]12CCC[C@@H]1CC(CCCCCC)=C2c1ccccc1 (racemic)

pEC50 [15]: inactive
SMILES: C=C(c1ccccc1)[C@@]12CCC[C@@H]1CC(CCCCCC)=C2CCC (racemic)

pEC50 [15]: inactive
pEC50 (Steroidogenic factor 1 [12]): inactive
SMILES: C=C(c1ccccc1)[C@@]12CCC[C@@H]1CC(CCCCCC)=C2CCCCCC (racemic)

Activity [4]: inactive
pEC50 (Steroidogenic factor 1 [12]): inactive
Activity [5]: inactive
SMILES: C=C(c1ccccc1)[C@@]12CCC[C@@H]1CC(CCCCCC)=C2CCCO (racemic)

pEC50 [15]: inactive
pEC50 (Steroidogenic factor 1 [12]): inactive
SMILES: C=C(c1ccccc1)[C@@]12CCC[C@@H]1CC(CCCCCC)=C2c1ccc(CC)cc1 (racemic)

pEC50 [15]: inactive
pEC50 (Steroidogenic factor 1 [12]): inactive
SMILES: C=C(c1ccccc1)[C@@]12C[C@@H](OC(C)=O)C[C@@H]1CC(CCCCCC)=C2c1ccccc1 (racemic)

pEC50 (Steroidogenic factor 1 [12]): inactive
SMILES: CCCCCCC1=C(c2ccccc2)[C@]2(OCc3ccccc3)CCC[C@@H]2C1 (racemic)

Continued, compound first:

SMILES: CCOC(=O)C(C)Oc1cccc2c(=O)n(CC(=O)Nc3ccc(OC)cc3)ccc12 (stereo not given)
Activity (NCI-H295RR): Active

SMILES: CCCCCCC1=C(c2ccccc2)[C@]2(OCCC)CCC[C@@H]2C1 (racemic)
EC50 (Steroidogenic factor 1 [2]): 200 nM
Ratio (Steroidogenic factor 1 [3]): 0.67

SMILES: C=C(CCCC)[C@@]12CCC[C@@H]1CC(CCCCCC)=C2c1ccccc1 (racemic)
Activity [4]: inactive
EC50 (Steroidogenic factor 1 [2]): 200 nM
Ratio (Steroidogenic factor 1 [3]): 0.76
Activity [5]: inactive

SMILES: C=C(c1ccccc1)[C@@]12CCC[C@@H]1CC(CCCCCC)=C2C1CCCCC1 (racemic)
EC50 (Steroidogenic factor 1 [2]): 200 nM
Ratio (Steroidogenic factor 1 [3]): 0.59

SMILES: C=C(c1ccccc1)[C@@]12CCC[C@@H]1CC([Si](C)(C)c1ccccc1)=C2c1ccccc1 (racemic)
EC50 (Steroidogenic factor 1 [2]): 63.1 nM
Ratio (Steroidogenic factor 1 [3]): 0.33

SMILES: C=C(c1ccccc1)[C@@]12CN(C)C[C@@H]1CC(CCCCCC)=C2c1ccccc1 (racemic)
Activity [6]: Active
solubility [7]: soluble
Activity [8]: Active
Activity [9]: Active
Activity [10]: Active
Activity [11]: Active
Activity [5]: Active

SMILES: C=C(c1ccccc1)[C@@]12CN(Cc3ccccc3)C[C@@H]1CC(CCCCCC)=C2c1ccccc1 (racemic)
solubility [7]: soluble
pEC50 (Steroidogenic factor 1 [12]): inactive

SMILES: C=C(c1ccccc1)[C@@]12CC[C@@H](O)[C@@H]1CC(CCCCCC)=C2c1ccccc1 (racemic)
Activity [6]: Active
solubility [7]: soluble
Activity [8]: Active
Activity [13]: Active
Activity [10]: Active
Activity [14]: Dose-dependent effect
Activity [11]: Active
Activity [5]: Active

SMILES: C=C(CCCCCC)[C@@]12CCC[C@@H]1CC(CCCCCC)=C2c1ccccc1 (racemic)
pEC50 [15]: inactive
pEC50 (Steroidogenic factor 1 [12]): inactive

SMILES: C=C(c1ccc(-c2ccccc2)cc1)[C@@]12CCC[C@@H]1CC(CCCCCC)=C2c1ccccc1 (racemic)
pEC50 [15]: inactive
pEC50 (Steroidogenic factor 1 [12]): inactive

SMILES: C=C(c1ccc(CC)cc1)[C@@]12CCC[C@@H]1CC(CCCCCC)=C2c1ccccc1 (racemic)
pEC50 [15]: inactive
pEC50 (Steroidogenic factor 1 [12]): inactive

SMILES: C=C(c1ccccc1)[C@@]12CCC[C@@H]1CC(CCCCCC)=C2CCCC (racemic)
pEC50 [15]: inactive

SMILES: C=C(c1ccccc1)[C@@]12CCC[C@@H]1CC=C2c1ccccc1 (racemic)
pEC50 [15]: inactive
pEC50 (Steroidogenic factor 1 [12]): inactive

SMILES: CCCCCCC1=C(c2ccccc2)[C@]2(OC)CCC[C@@H]2C1 (racemic)
pEC50 [15]: inactive
pEC50 (Steroidogenic factor 1 [12]): inactive

SMILES: CCCCCCC1=C(c2ccccc2)[C@]2(OCCCCC)CCC[C@@H]2C1 (racemic)
pEC50 [15]: inactive

SMILES: CCCCCCO[C@@]12CCC[C@@H]1CC(CCCCCC)=C2c1ccccc1 (racemic)
pEC50 [15]: inactive
pEC50 (Steroidogenic factor 1 [12]): inactive
